# PKA-R1A act: activators of PKA-R1A holoenzyme, primary screen, biochemical, fluorescence polarization, Cy5-IP20, bovine R1A, mouse PKAc. cAMP-dependent protein kinase type I-alpha regulatory subunit (Bos taurus) + …. PKA-R1A dissociation; scaled: DMSO 0%, 113 µM cGMP 100%. hit rate 0.083% among 340,000. activation, % at 11.4 µM. AID 504707, 2011;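 active = percent activation above the mean of all tested compounds plus 3 SD, cut at about 19% in these data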;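 also: higher means more PKAc released from R1A so a rise in polarization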
# dFosB act: activators of delta FosB homodimer, primary screen, biochemical, fluorescence polarization, TAMRA-CDK5 oligo, single point | Protein FosB (Mus musculus), P13346 | purified delta FosB; percent of positive-control signal above neutral wells | activation, % at 25 µM | hit rate 0.99% among 340,000;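 active = mean activation above about 17%, with every replicate also reaching it, limit read from the data, passing the limit was not always enough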
# SR-BI HDL uptake: inhibitors of SR-BI mediated HDL lipid uptake, primary screen, ldlA[mSR-BI] cells, fluorescence, single point | ldlA[mSR-BI] CHO cells, DiI-HDL uptake fluorescence, 3 h | inhibition, % at 12.5 µM | hit rate 0.96% among 320,000 | AID 488896, 2010;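 active = mean replicate inhibition of at least 70% and a set share of replicates each scoring 70 or more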;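 also: 0% = median of neutral control wells and 100% = median of positive control wells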
# CDK5 inh: inhibitors of human CDK5/p35 kinase, primary screen, biochemical, single concentration; Cyclin-dependent kinase 5 (Homo sapiens) + Cyclin-dependent kinase 5 activator 1 (Homo …; Recombinant CDK5/p35, ADP-Glo luminescence, 60 min; inhibition, % at 10 µM; hit rate 0.01% among 330,000; AID 488839, 2010;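 active = highest replicate inhibition of at least 50% and at least 75% of replicates reaching 50%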;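 also: plate controls were DMSO neutral control for no effect and GW8510 at 10 µM for full effect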
# Target sequence (Q00535 whole entry, looked up): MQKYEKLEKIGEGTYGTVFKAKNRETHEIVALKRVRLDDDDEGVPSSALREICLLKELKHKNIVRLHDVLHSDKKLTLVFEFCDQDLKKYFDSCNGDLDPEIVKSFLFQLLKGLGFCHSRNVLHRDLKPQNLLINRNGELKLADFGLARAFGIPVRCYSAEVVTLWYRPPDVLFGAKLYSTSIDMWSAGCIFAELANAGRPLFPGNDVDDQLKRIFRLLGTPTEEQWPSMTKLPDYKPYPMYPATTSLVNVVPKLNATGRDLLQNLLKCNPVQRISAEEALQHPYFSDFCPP
# Target sequence (Q15078 whole entry, looked up): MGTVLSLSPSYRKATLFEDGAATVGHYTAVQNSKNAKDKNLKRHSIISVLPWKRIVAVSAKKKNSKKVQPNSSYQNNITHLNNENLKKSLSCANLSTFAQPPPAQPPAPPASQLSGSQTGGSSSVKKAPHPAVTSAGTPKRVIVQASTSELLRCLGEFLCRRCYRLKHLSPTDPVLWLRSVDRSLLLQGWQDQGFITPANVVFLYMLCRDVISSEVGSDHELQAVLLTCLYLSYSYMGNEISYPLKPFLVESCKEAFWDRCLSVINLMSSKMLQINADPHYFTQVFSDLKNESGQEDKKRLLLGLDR
# SR-BI DiI-HDL act: activators of SR-BI mediated DiI-HDL uptake, primary screen, ldlA[mSR-BI] CHO cells, DiI fluorescence. 3 h; 100 = double the neutral-control signal. AID 504775, 2011. activation, % at 12.5 µM. hit rate 0.096% among 320,000;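 active = mean replicate activation of at least 60% and every replicate at or above 60%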;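 also: 0% = median plate neutral-control signal and 100% = twice that signal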
#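 material = CHO ldlA[mSR-BI] cells | medium = Ham's F12 with 0.5% BSA, HEPES 25 mM, pH 7.4 | reagent = fluorescent DiI-HDL, 10 µg/mL final | compound dosing = single-point compound dose | incubation = 3 h, 37 °C | measured by = bottom-read fluorescence, 550/595 nm | measure = HDL uptake via cellular fluorescence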
# PKA-R2B act: activators of PKA-R2B holoenzyme, primary screen, biochemical, fluorescence polarization, Cy5-IP20, human; cAMP-dependent protein kinase catalytic subunit beta (Homo sapiens) + cAMP-dependent …; PKA-R2B holoenzyme dissociation; R2B truncated from residue 108, S112A mutant; 0% DMSO only, 100% 113 µM cGMP; activation, % at 11.4 µM; hit rate 0.079% among 340,000;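 active = activation above a cutoff set at the mean over all compounds plus 3 SD, cut at about 18% in these data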;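 also: higher means more holoenzyme dissociation and a rise in polarization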
# The depositor's hits bear a star; . = no result shown. Rows were chosen to be rich in hits. Some 2.1% of all compounds tested hit in one or more screens of this group.
SMILES,PKA-R1A act,dFosB act,SR-BI HDL uptake,CDK5 inh,SR-BI DiI-HDL act,PKA-R2B act
O=C(NNC(=O)C1CCN(S(=O)(=O)c2c(Cl)cccc2Cl)CC1)c1ccccc1O,-4.5,-7.0,102.9*,0.0,-102.9,-2.8
Cn1c(=O)c2cc3ccccc3nc2n(C)c1=O,2.3,-17.9,-16.4,-0.5,16.4,3.6
O=C(Nc1ccc(C(=O)N2CCOCC2)cc1)c1cc(-c2cccnc2)nc2ccc(Cl)cc12,-5.0,-32.1,79.0*,1.4,-79.0,-2.3
COC(=O)c1cccc(NS(=O)(=O)c2ccc(OC)c(C(=O)N3CCOCC3)c2)c1C,-2.1,-1.9,.,-0.8,.,8.3
COc1ccc(-n2c(SCC(=O)NCC3CCCO3)nc3ccccc3c2=O)cc1Cl (stereo not drawn),-7.6,.,.,.,.,-3.8
Cc1ccnc(Nc2nc(-c3ccc(O)cc3O)cs2)c1,-6.4,-3.4,83.0*,2.4,-83.0,-14.6
COc1ccc(S(=O)(=O)/N=C2/C=CC(=O)C(C)=C2C)cc1,-6.1,-8.7,11.9,1.0,-11.9,8.3
CCOc1ccc(N(C(C)C(=O)N/N=C(\C)c2cccc(NC(=O)c3ccccc3)c2)S(C)(=O)=O)cc1 (stereo not drawn),2.0,-14.8,78.4*,0.2,-78.4,-4.2
Cc1ccc2c(COC(=O)CNC(=O)c3ccco3)cc(=O)oc2c1C,-6.6,-17.6,-6.6,-0.4,6.6,4.5
COc1cc(/C=N/NC(=O)c2ccc(COc3ccccc3Cl)o2)cc(Br)c1O,-2.0,34.4*,-8.1,-2.6,8.1,7.2
COc1ccc(-c2cc3c(=O)n(CC(=O)Nc4cccc(Cl)c4)nc(C)n3n2)cc1,2.6,23.9*,24.6,0.8,-24.6,-9.8
COc1ccc(CN2CCC(n3nccc3NC(=O)CCc3ccccc3)CC2)c(C)c1C,-11.2,-10.9,32.7,-0.2,-32.7,-6.6
O=C(CNC(=O)c1ccccc1)N/N=C/c1cc(Br)ccc1O,-6.5,-7.6,-25.7,-2.5,25.7,-6.2
COc1cc(OC)cc(-c2c(-c3cccs3)c3cc(-c4ccc5cc[nH]c5c4)ccc3n2C)c1,3.2,1.1,109.0*,-0.2,-109.0,-0.2
CN(Cc1ccccc1)C(=O)c1cccc(NC(=O)Cc2ccc(NC(=O)C3CCN(C(=O)C4CCC4)CC3)cc2)c1,-5.8,-8.6,92.4*,-0.6,-92.4,-1.3
COc1ccc(Cc2nnc(SCC(=O)Nc3ccccc3C#N)o2)cc1,-10.3,3.2,2.8,-0.8,.,-2.8
Cc1ccccc1-c1cccc([C@@H]2C[C@H]3[C@H](CON3C)CN2S(=O)(=O)c2ccccc2C)c1,-5.8,-0.2,-0.8,0.5,0.8,-3.7
COc1ccc2c(c1)[C@H]1[C@H](CO2)[C@H](c2ccccc2)[C@]2(C)C(=O)N(Cc3ccc(C)cc3)CC(=O)N12,0.3,-2.0,10.9,1.0,-10.9,0.9
Cc1ccc(-c2nc(NC(=O)c3cc(C(C)(C)C)nn3C)sc2C)cc1Cl,8.0,-7.8,72.7*,-1.1,-72.7,-0.2
Cn1c(SCC(=O)N2CC(=O)Nc3ccccc32)nnc1C(F)(F)F,-9.8,-0.3,-32.0,-1.1,32.0,-9.4
Cc1ccccc1OCc1nc(-c2ccc(NC(=O)c3ccco3)cc2)no1,7.3,3.5,61.1,1.0,-61.1,-3.9
CCOC(=O)c1ccc(Nc2nc(N)c3cc(OC)c(OC)cc3n2)cc1,7.6,37.3*,-2.8,-0.1,2.8,-2.1
Oc1c(Cl)cc(Cl)cc1C1=NNC(c2ccc(Cl)cc2)C1 (stereo not drawn),6.0,2.8,83.8*,1.0,-83.8,0.8

# High-throughput results: PubChem, several laboratories
